Test results taken from ChEMBL document CHEMBL1154157, “Synthesis, structure and structure-activity relationship analysis of 3-tert-butoxycarbonyl-2-arylthiazolidine-4-carboxylic acid derivatives as potential antibacterial agents” (Eur J Med Chem, 2009).
≈ marks a conversion by molar mass, not a printed value.

Tests used:
Type in all cases: functional, organism-based
[1] = test system: Escherichia coli; assay: Antibacterial activity against Escherichia coli ATCC 35218 after 24 hrs by MTT method; conditions: ATCC 35218, 24 h
Method in brief: (§1)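 Broth assay in Mueller-Hinton liquid medium. Compounds dissolved in DMSO (stock 50 μg/mL) and serially diluted into the medium. Inoculum approx. 10^5 cfu/mL, incubated 37 °C for 24 h. Afterwards MTT (2 mg/mL in 0.01 mol/L PBS, pH 7.4) added, 4-5 h at room temperature. Dye extracted with isopropanol containing 5% 1 mol/L HCl for 12 h, OD read at 570 nm. IC50 derived colorimetrically.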

[2] = test system: Staphylococcus aureus; assay: Antibacterial activity against Staphylococcus aureus ATCC 6538 after 24 hrs by MTT method; conditions: ATCC 6538, 24 h; method in brief: as §1
[3] = test system: Bacillus subtilis; assay: Antibacterial activity against Bacillus subtilis ATCC 6633 after 24 hrs by MTT method; conditions: ATCC 6633, 24 h; method in brief: as §1
[4] = test system: Pseudomonas aeruginosa; assay: Antibacterial activity against Pseudomonas aeruginosa ATCC 13525 after 24 hrs by MTT method; conditions: ATCC 13525, 24 h; method in brief: as §1

Row | Compound | IC50 [1] [µg/mL] | IC50 [2] [µg/mL] | IC50 [3] [µg/mL] | IC50 [4] [µg/mL]
1 | O=C(O)[C@@H]1CSC(c2ccccc2)N1 (mixture of isomers) | 25 | 12.5 | 3.12 | > 50
2 | O=C(O)[C@@H]1CSC(c2cc(Cl)ccc2O)N1 (mixture of isomers) | 12.5 | 6.25 | 12.5 | 3.12
3 | CC(C)(C)OC(=O)N1C(c2cc(Cl)ccc2O)SC[C@H]1C(=O)O (mixture of isomers) | 1.56 | 1.56 | 1.56 | 0.39
4 | CC(C)(C)OC(=O)N1C(c2ccc(O)cc2)SC[C@H]1C(=O)O (mixture of isomers) | 0.78 | 3.12 | 0.39 | 0.39
5 | CC(C)(C)OC(=O)N1C(c2cc(Br)ccc2O)SC[C@H]1C(=O)O (mixture of isomers) | 1.56 | 1.56 | 1.56 | 0.78
6 | CC(C)(C)OC(=O)N1C(c2cc(C(C)(C)C)c(O)c(C(C)(C)C)c2)SC[C@H]1C(=O)O (mixture of isomers) | 0.69 | 1.56 | 0.39 | 0.39
7 | O=C(O)[C@@H]1CSC(c2cc(Br)ccc2O)N1 (mixture of isomers) | 25 | 12.5 | 12.5 | 6.25
8 | COc1ccc(C2SC[C@@H](C(=O)O)N2C(=O)OC(C)(C)C)cc1 (mixture of isomers) | 0.78 | 1.56 | 3.12 | 0.39
9 | O=C(O)[C@@H]1CSC(c2cc(F)ccc2O)N1 (mixture of isomers) | 12.5 | 6.25 | 3.12 | 1.56
10 | CC(C)(C)OC(=O)N1C(c2ccc(Br)cc2)SC[C@H]1C(=O)O (mixture of isomers) | 0.39 | 3.12 | 3.12 | 0.39
11 | CC(C)(C)OC(=O)N1C(c2cc(F)ccc2O)SC[C@H]1C(=O)O (mixture of isomers) | 0.78 | 0.39 | 0.39 | 0.195
12 | CC(C)(C)c1cc(C2N[C@H](C(=O)O)CS2)cc(C(C)(C)C)c1O (mixture of isomers) | 25 | 12.5 | 25 | 25
13 | CC(C)(C)OC(=O)N1C(c2ccccc2)SC[C@H]1C(=O)O (mixture of isomers) | 0.39 | 0.78 | 3.12 | 0.78
14 | COc1ccc(C2N[C@H](C(=O)O)CS2)cc1 (mixture of isomers) | > 50 | 25 | 12.5 | > 50
15 | CC(C)(C)OC(=O)N1C(c2cc(Br)cc(Br)c2O)SC[C@H]1C(=O)O (mixture of isomers) | 0.78 | 1.56 | 3.12 | 0.39
16 | O=C(O)[C@@H]1CSC(c2ccc(O)cc2)N1 (mixture of isomers) | > 50 | > 50 | 25 | 25
17 | O=C(O)[C@@H]1CSC(c2cc(Br)cc(Br)c2O)N1 (mixture of isomers) | 12.5 | > 50 | 12.5 | 25
18 | NC[C@H]1O[C@H](O[C@H]2[C@H](O)[C@@H](O[C@H]3O[C@H](CO)[C@@H](O)[C@H](N)[C@H]3O)[C@H](N)C[C@@H]2N)[C@H](N)[C@@H](O)[C@@H]1O [BEKANAMYCIN] | 3.12 (≈ 6.46 µM) | 1.56 (≈ 3.23 µM) | 0.39 (≈ 0.807 µM) | 3.12 (≈ 6.46 µM)
19 | CC1(C)S[C@@H]2[C@H](NC(=O)Cc3ccccc3)C(=O)N2[C@H]1C(=O)O [PENICILLIN G] | 6.25 (≈ 18.7 µM) | 1.56 (≈ 4.67 µM) | 1.56 (≈ 4.67 µM) | 6.25 (≈ 18.7 µM)
